Laboratory results: PMC7569488 (Science signaling, 2020)
Changes are numbered by the printed parent chain.

Key:
MKP3 and MKP1 = conditions: cited from earlier work
ERK1/2 [1] = experiment: ERK1/2 phosphorylation in MEFs; assay type: cell-based, mouse; conditions: Mkp5−/− MEFs
Procedure, shortened: (§1)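 Mouse embryo fibroblasts were derived from Mkp5+/+ and Mkp5−/− embryos (days 13-14) and spontaneously immortalized. Cells were treated with test compound overnight, serum-starved 4 h, then stimulated with TGF-β1 (1 ng/ml) for 10 min. Lysates were immunoblotted for phospho- and total MAPK, and the ratio was quantified by fluorescence imaging. 3-6 independent experiments; means ± SEM; t-test.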

[2] = test system: MKP5-CD Tyr^435 mutants (alanine, serine, tryptophan); experiment: Binding and inhibition experiments with Tyr435 mutants; assay type: biochemical, human; conditions: Y435A, Y435S, Y435W
p38α MAPK [3] = experiment: p38α MAPK phosphorylation in MEFs; assay type: cell-based, mouse
Procedure, shortened: as §1

ERK1/2 [4] = experiment: ERK1/2 activation in C2C12 myoblasts; assay type: cell-based, mouse; conditions: even at the highest concentration
Procedure, shortened: (§2)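 C2C12 myoblasts (ATCC) were treated with test compound (0, 10, 25, 50 μM) overnight, serum-starved 4 h, lysed and immunoblotted. Antibodies: phospho-ERK1/2 Thr202/Tyr204, phospho-JNK Thr183/Tyr185, phospho-p38α Thr180/Tyr182, plus the matching total proteins. The pMAPK/MAPK ratio was quantified by direct fluorescence imaging. Four independent experiments; means ± SEM; two-tailed t-test.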

JNK [5] = experiment: JNK phosphorylation in MEFs; assay type: cell-based, mouse
Procedure, shortened: as §1

p38α MAPK [6] = experiment: p38α MAPK activation in C2C12 myoblasts; assay type: cell-based, mouse; conditions: highest concentration of Compound 1, dose-dependent
Procedure, shortened: as §2

JNK [7] = experiment: JNK activation in C2C12 myoblasts; assay type: cell-based, mouse; conditions: highest concentration of Compound 1
Procedure, shortened: as §2

MKP5-CD [8] = molecular target: T1, MKP5-CD (Homo sapiens, UniProt Q9Y6W6); experiment: Malachite green phosphatase assay with p38α MAPK phosphopeptide substrate; assay type: biochemical
T1 sequence (Q9Y6W6 320-467): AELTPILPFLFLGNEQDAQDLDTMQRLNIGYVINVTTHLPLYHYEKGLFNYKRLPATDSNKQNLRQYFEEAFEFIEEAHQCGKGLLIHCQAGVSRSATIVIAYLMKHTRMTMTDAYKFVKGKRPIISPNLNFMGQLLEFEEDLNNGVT

MKP3 = experiment: DiFMUP phosphatase assay, MKP3; assay type: biochemical; conditions: DiFMUP substrate
MKP5 single mutant M431L = molecular target: T2, MKP5 single mutant M431L (Homo sapiens, UniProt Q9Y6W6, M431L); experiment: Malachite green assay, MKP5 M431L mutant; assay type: biochemical
T2 sequence (Q9Y6W6 320-467 M431L): T1 sequence (Q9Y6W6 320-467) with M112L

MKP5-CD [9] = molecular target: T1, MKP5-CD; experiment: Phosphate sensor steady-state kinetic assay with full-length p38α MAPK substrate; assay type: biochemical
MKP5-CD [10] = molecular target: T1, MKP5-CD; experiment: DiFMUP steady-state kinetic assay; assay type: biochemical; conditions: DiFMUP substrate
C2C12 myoblasts [11] = experiment: C2C12 myoblast proliferation; assay type: cell-based, mouse; conditions: C2C12, 72 hr
[12] = molecular target: T3, MKP5 M431L/T432D double mutant (Homo sapiens, UniProt Q9Y6W6, M431L/T432D); experiment: Malachite green assay, MKP5 M431L/T432D double mutant; assay type: biochemical; conditions: p38α MAPK phosphopeptide
T3 sequence (Q9Y6W6 320-467 M431L/T432D): T1 sequence (Q9Y6W6 320-467) with M112L, T113D

PTP-1B = molecular target: T4, PTP-1B (Homo sapiens, UniProt P18031); experiment: Phosphatase selectivity assay, PTP-1B; assay type: biochemical
T4 sequence (P18031 1-435): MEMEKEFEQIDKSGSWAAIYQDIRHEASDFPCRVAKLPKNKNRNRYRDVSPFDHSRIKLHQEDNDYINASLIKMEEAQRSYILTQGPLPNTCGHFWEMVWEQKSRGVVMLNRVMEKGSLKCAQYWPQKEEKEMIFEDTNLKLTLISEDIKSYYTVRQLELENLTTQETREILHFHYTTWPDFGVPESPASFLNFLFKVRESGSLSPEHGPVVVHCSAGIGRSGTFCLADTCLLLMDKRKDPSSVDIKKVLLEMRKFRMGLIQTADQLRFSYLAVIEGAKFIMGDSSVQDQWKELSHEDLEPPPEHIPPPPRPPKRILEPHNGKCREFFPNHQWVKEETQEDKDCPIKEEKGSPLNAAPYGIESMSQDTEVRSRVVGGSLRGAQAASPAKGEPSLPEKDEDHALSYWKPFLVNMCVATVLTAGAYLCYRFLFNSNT

MKP5-CD [13] = molecular target: T1, MKP5-CD; experiment: Transient stopped-flow kinetic assay with DiFMUP; assay type: biochemical
MKP7 = experiment: p38α MAPK phosphopeptide phosphatase assay, MKP7; assay type: biochemical; conditions: p38α MAPK phosphopeptide substrate
Procedure, shortened: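 MKP7-CD (residues 156-301) and MKP5-CD were E. coli-expressed and thrombin-cleaved. Each was assayed with the p38α MAPK diphosphopeptide DDE(Nle)(pT)G(pY)VATR, and released phosphate was detected by malachite green. Activity was normalized to DMSO control and fit to a hyperbolic inhibition equation. The IC50 for MKP7-CD was compared with the IC50 for MKP5-CD.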

Smad2 = experiment: TGF-β1-mediated Smad2 phosphorylation in MEFs; assay type: cell-based, mouse; conditions: TGF-β1 1 ng/ml 10 minutes
[14] = test system: MKP5 mutants M431L, T432D and M431L/T432D; experiment: Binding affinity for Met431/Thr432 mutants; parameters: species or system human
MKP5 single mutant T432D = molecular target: T5, MKP5 single mutant T432D (Homo sapiens, UniProt Q9Y6W6, T432D); experiment: Malachite green assay, MKP5 T432D mutant; assay type: biochemical
T5 sequence (Q9Y6W6 320-467 T432D): T1 sequence (Q9Y6W6 320-467) with T113D

Solubility = assay type: physicochemical
C2C12 myoblasts [15] = experiment: C2C12 myoblast differentiation; assay type: cell-based, mouse; conditions: C2C12, 72 h
Procedure, shortened: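 C2C12 myoblasts were plated in growth medium, then switched to DMEM with 0.1% FBS, 5 μg/mL insulin and 5 μg/mL selenium, plus DMSO vehicle or test compound. Differentiation ran 72 hr. Cells were stained with MF20 antibody (myosin heavy chain) and DAPI. Fusion index = % of nuclei in myotubes with ≥2 nuclei over total nuclei, counted from ≥10 fields. Means ± SEM; two-tailed t-test.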

## O=C1/C(=C/c2ccccc2)C(NC2CCCCC2)c2ccccc21 (centres unmarked) [BCI]
MKP3 and MKP1
  relative potency MKP3 versus MKP1: relative equipotency

## CSc1scc2c1-c1nc(SCC(=O)C(C)(C)C)ncc1CC2 [Compound 1, 3,3-dimethyl-1-((9-(methylthio)-5,6-dihydrothieno[3,4-h]quinazolin-2-yl)thio)butan-2-one]
ERK1/2 [1]
  ERK1/2 phosphorylation: unaffected
[2]
  binding to and inhibition of Tyr435 mutants: capable of binding to and inhibiting the activity of only the Y435W mutant
p38α MAPK [3]; Mkp5−/− MEFs
  phosphorylation of p38α MAPK: did not result in additional phosphorylation
p38α MAPK [3]; wild type MEFs
  phosphorylation of p38α MAPK: dose-dependent increase
ERK1/2 [4]
  activation of ERK1/2: did not alter the activation of ERK1/2
JNK [5]; Mkp5−/− MEFs
  phosphorylation of JNK: did not result in additional phosphorylation
JNK [5]; wild type MEFs
  phosphorylation of JNK: dose-dependent increase
p38α MAPK [6]
  activation of p38α MAPK: up to 4 fold
JNK [7]
  JNK activation: up to 2 fold
MKP5-CD [8]; IC50 against MKP5-CD, p38α MAPK phosphopeptide substrate
  IC50: ~3.9 µM
MKP5-CD [8]; p38α MAPK phosphopeptide
  extent of inhibition of MKP5-CD phosphatase activity: did not fully inhibit
MKP3
  increase in IC50 for MKP3 relative to MKP5: at least 16 fold
MKP5 single mutant M431L
  IC50: 99 µM
MKP5-CD [9]
  Ki: 8.9 ± 2.2 µM
MKP5-CD [9]; full-length p38α MAPK substrate
  α (mixed-mechanism inhibition): ≈ 17.4
MKP5-CD [10]
  α (mixed mechanism of inhibition): 4.2
C2C12 myoblasts [11]
  myoblast proliferation (BrdU-positive cells): did not affect C2C12 myoblast proliferation
[12]
  inhibition of MKP5 M431L/T432D double mutant: nearly abolished inhibition
PTP-1B
  IC50: > 100 µM
MKP5-CD [13]; 20 and 40 μM Compound 1
  fold change of burst rate (k1): 7 fold
MKP5-CD [13]; 20 and 40 μM Compound 1 (8.4 ± 0.2 s^−1 without)
  burst rate (k1) in the presence of Compound 1: 1.2 ± 0.02 s⁻¹
MKP7
  increase in IC50 for MKP7 relative to MKP5: at least 16 fold
Smad2; Mkp5+/+ MEFs
  TGF-β1-mediated Smad2 phosphorylation: inhibited TGF-β1-mediated Smad2 phosphorylation
Smad2; Mkp5−/− MEFs
  TGF-β1-mediated Smad2 phosphorylation: failed to inhibit Smad2 phosphorylation further
[14]
  binding affinity for M431L, T432D and M431L/T432D mutants: Concomitant reductions in the binding affinity
MKP5 single mutant T432D
  IC50: 61 µM
Solubility
  solubility: modest solubility
C2C12 myoblasts [15]
  myoblast differentiation (myotube fusion index): significantly increased
